# Data taken from ChEMBL document CHEMBL1140686, “Indanylacetic acids as PPAR-delta activator insulin sensitizers” (Bioorg Med Chem Lett, 2007).
# Active and inactive are the calls of the source. The rule behind the calls is not given here.
# Legend:
# [1] = molecular target: T1, Peroxisome proliferator-activated receptor alpha (Homo sapiens, UniProt Q07869); experiment: (§1) Agonist activity at PPARalpha by FRET assay; format: functional
# T1 sequence (Q07869 whole entry): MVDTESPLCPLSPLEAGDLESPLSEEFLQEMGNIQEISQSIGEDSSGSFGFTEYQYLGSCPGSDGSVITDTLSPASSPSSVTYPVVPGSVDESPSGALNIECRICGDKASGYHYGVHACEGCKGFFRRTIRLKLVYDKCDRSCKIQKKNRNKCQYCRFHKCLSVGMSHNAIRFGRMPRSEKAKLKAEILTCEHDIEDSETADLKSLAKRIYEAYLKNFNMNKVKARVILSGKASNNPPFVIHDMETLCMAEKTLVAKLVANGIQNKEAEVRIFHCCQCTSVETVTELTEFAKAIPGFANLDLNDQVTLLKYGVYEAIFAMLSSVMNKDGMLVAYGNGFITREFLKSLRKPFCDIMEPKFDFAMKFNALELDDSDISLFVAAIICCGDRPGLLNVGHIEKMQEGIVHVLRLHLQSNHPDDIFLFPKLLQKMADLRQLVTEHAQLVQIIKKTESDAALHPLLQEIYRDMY
# In short: (§2)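 FRET coactivator-recruitment assay run with the PPAR-δ ligand binding domain (GST-tagged human PPAR-δ LBD) and separately with the PPAR-α ligand binding domain. Compounds were incubated with europium-labelled anti-GST antibody, biotinylated TRAP220 coactivator protein and streptavidin-labelled APC. Read in a fluorimeter at excitation 340 nm and emission 615 and 665 nm.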
# 3T3-L1 = experiment: Induction of insulin receptor in mouse 3T3L1 cells assessed as insulin sensitizing activity; format: functional, cell-based; conditions: for EC50: Mus musculus, 3T3-L1
# In short: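 3T3-L1 preadipocytes grown about 1 week to 2 days post-confluence, then exposed 2 days to compound plus 0.5 µM IGF-1 in DMEM/10% FBS/2 mM glutamine/pen-strep, then 4 days in plain medium. Cells bound 0.1 nM [125I]insulin ± 100 nM unlabeled insulin for 1 h at room temperature, were washed and lysed in 1 N NaOH, then gamma-counted. EC50 taken where a plateau was reached; percent maximal stimulation recorded.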
# Mus musculus [2] = experiment: Increase in serum HDL level in hApoA1 mouse model at 10 mg/kg, po; format: functional
# Mus musculus [3] = experiment: Decrease in serum triglyceride level in hApoA1 mouse model at 10 mg/kg, po; format: functional; parameters: scale not given: the % may be the effect or the level left
# Homo sapiens = species on record: Homo sapiens; experiment: Selectivity for PPARdelta over PPARalpha; in short: as §2
# Mus musculus [4] = experiment: Reduction in blood glucose level in db/db mouse at 3 mg/kg, po; format: functional, organism-based; parameters: dose 3 mg/kg
# Mus musculus [5] = experiment: Increase in serum HDL level in hApoA1 mouse model at 30 mg/kg, po; format: functional
# Mus musculus [6] = experiment: Decrease in serum triglyceride level in hApoA1 mouse model at 30 mg/kg, po; format: functional; parameters: scale not given: the % may be the effect or the level left
# Mus musculus [7] = experiment: Reduction in blood glucose level in db/db mouse at 10 mg/kg, po; format: functional, organism-based; parameters: dose 10 mg/kg
# [8] = molecular target: T2, Peroxisome proliferator-activated receptor alpha (Homo sapiens) (UniProt Q07869); experiment: as §1; format: functional; in short: as §2
# T2 sequence (whole entry): T1 sequence (Q07869 whole entry)
# [9] = molecular target: Peroxisome proliferator-activated receptor delta (Homo sapiens) (UniProt Q03181); experiment: Agonist activity at GST-tagged human PPARdelta by FRET assay
# Sequence of Peroxisome proliferator-activated receptor delta (Homo sapiens) (Q03181 whole entry, looked up): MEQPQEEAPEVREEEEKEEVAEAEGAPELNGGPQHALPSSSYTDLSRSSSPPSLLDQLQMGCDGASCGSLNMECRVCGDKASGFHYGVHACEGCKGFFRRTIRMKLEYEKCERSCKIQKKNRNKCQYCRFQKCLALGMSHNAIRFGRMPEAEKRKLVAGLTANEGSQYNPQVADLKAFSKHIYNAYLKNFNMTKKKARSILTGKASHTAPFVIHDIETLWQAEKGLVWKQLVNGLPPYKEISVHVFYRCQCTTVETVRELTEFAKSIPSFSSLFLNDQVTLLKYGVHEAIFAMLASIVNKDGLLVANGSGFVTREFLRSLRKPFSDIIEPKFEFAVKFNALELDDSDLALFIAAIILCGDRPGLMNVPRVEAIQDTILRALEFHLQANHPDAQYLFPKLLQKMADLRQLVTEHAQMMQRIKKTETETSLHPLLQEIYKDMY
SMILES,EC50 [1] [nM],EC50 (3T3-L1) [nM],other results
Cc1sc(-c2ccc(Cl)cc2)nc1CCOc1ccc2c(c1)CC[C@H]2CC(=O)O,10000,970,–
Cc1cc(SCc2sc(-c3ccc(C(F)(F)F)cc3)nc2C)ccc1OCC(=O)O [GW501516],–,–,Activity (Mus musculus [2]): 30%; Activity (Mus musculus [3]): 33%
Cc1sc(-c2ccccc2F)nc1CCOc1ccc2c(c1)CC[C@H]2CC(=O)O,10000,1620,–
Cc1sc(-c2ccccc2)nc1CCOc1ccc2c(c1)CC[C@H]2CC(=O)O,10000,267,Activity (3T3-L1): 60%
Cc1sc(-c2cccc(C(F)(F)F)c2)nc1CCOc1ccc2c(c1)CC[C@H]2CC(=O)O,10000,45,–
Cc1nc(-c2ccccc2)n(C)c1CCOc1ccc2c(c1)CC[C@H]2CC(=O)O,10000,5940,Activity (3T3-L1): 19%
Cc1oc(-c2ccc(C#N)cc2)nc1CCOc1ccc2c(c1)CC[C@H]2CC(=O)O,9980,301,–
Cc1oc(-c2cccc(C#N)c2)nc1CCOc1ccc2c(c1)CC[C@H]2CC(=O)O,10000,164,–
O=C(O)C[C@@H]1CCc2cc(OCCc3nc(-c4ccccc4)oc3CCc3ccccc3)ccc21,10000,> 3000,Activity (3T3-L1): 9%
CN(CCOc1ccc(CC2SC(=O)NC2=O)cc1)c1ccccn1 (centres undefined),–,–,Activity (Mus musculus [7]): Active
CCCc1oc(-c2ccccc2)nc1CCOc1ccc2c(c1)CC[C@H]2CC(=O)O,10000,3000,Activity (3T3-L1): 32%
Cc1nc(-c2ccc(-c3ccccc3)cc2)n(C)c1CCOc1ccc2c(c1)CC[C@H]2CC(=O)O,10000,71,–
Cc1c(CCOc2ccc3c(c2)CC[C@H]3CC(=O)O)nc(-c2ccc(-c3ccccc3)cc2)n1C,10000,54,–
CCc1oc(-c2ccccc2)nc1CCOc1ccc2c(c1)CC[C@H]2CC(=O)O,10000,186,–
Cc1oc(-c2ccccc2)nc1CCOc1ccc2c(c1)CC(C)C2CC(=O)O (centres undefined),7470,5440,Activity [8]: 11%; Activity (3T3-L1): 58%
Cc1sc(-c2ccc(-c3ccccc3)cc2)nc1CCOc1ccc2c(c1)CC[C@H]2CC(=O)O,10000,270,–
COC(C(=O)O)C1CCc2cc(OCCc3nc(-c4ccccc4)oc3C)ccc21 (centres undefined),–,–,Ratio EC50 (Homo sapiens): 0.15
Cc1c(CCOc2ccc3c(c2)CC[C@H]3CC(=O)O)nc(-c2ccccc2)n1C,10000,608,Activity (3T3-L1): 55%
CCOc1ccc(-c2nc(CCOc3ccc4c(c3)CC[C@H]4CC(=O)O)c(C)s2)cc1,10000,165,–
Cc1oc(-c2ccccc2)nc1CCOc1ccc2c(c1)OCC2CC(=O)O (centres undefined),10000,–,Activity [8]: 15%
CCc1ccc(-c2nc(C)c(CCOc3ccc4c(c3)CC[C@H]4CC(=O)O)n2C)cc1,10000,155,–
CCc1ccc(-c2nc(CCOc3ccc4c(c3)CC[C@H]4CC(=O)O)c(C)n2C)cc1,10000,103,–
Cc1sc(-c2ccc(OC(F)(F)F)cc2)nc1CCOc1ccc2c(c1)CC[C@H]2CC(=O)O,7940,225,–
Cc1oc(-c2ccccc2)nc1CCOc1ccc2c(c1)C(C)(C)CC2CC(=O)O (centres undefined),10000,253,Activity [8]: 7.5%; Activity (3T3-L1): 66%; Activity [9]: 38%
COc1ccc(-c2nc(CCOc3ccc4c(c3)CC[C@H]4CC(=O)O)c(C)n2C)cc1,10000,644,Activity (3T3-L1): 56%
COc1ccc(-c2nc(C)c(CCOc3ccc4c(c3)CC[C@H]4CC(=O)O)n2C)cc1,10000,5560,Activity (3T3-L1): 41%

# The remaining compounds from weak to strong by EC50 [1], led by results:
EC50 [1] [nM],SMILES,EC50 (3T3-L1) [nM],other results
6960,COc1cccc(-c2nc(CCOc3ccc4c(c3)CC[C@H]4CC(=O)O)c(C)s2)c1,32,–
6790,Cc1cccc(-c2nc(CCOc3ccc4c(c3)CC[C@H]4CC(=O)O)c(C)s2)c1,50,–
6530,Cc1sc(-c2cccc(F)c2)nc1CCOc1ccc2c(c1)CC[C@H]2CC(=O)O,140,–
3280,COc1ccc(-c2nc(CCOc3ccc4c(c3)CC[C@H]4CC(=O)O)c(C)s2)cc1,166,–
2720,Cc1oc(-c2ccc(-c3ccccc3)cc2)nc1CCOc1ccc2c(c1)CC[C@H]2CC(=O)O,45,Activity (Mus musculus [4]): Active; Activity (Mus musculus [5]): 29%; Activity (Mus musculus [6]): 38%
2530,CCc1ccc(-c2nc(CCOc3ccc4c(c3)CC[C@H]4CC(=O)O)c(CC)o2)cc1,35,–
2460,Cc1oc(-c2ccccc2)nc1CCOc1ccc2c(c1)CC[C@H]2CC(=O)O,231,–
2270,Cc1sc(-c2ccc(F)cc2)nc1CCOc1ccc2c(c1)CC[C@H]2CC(=O)O,544,–
2190,Cc1oc(-c2ccccc2)nc1CCOc1ccc2c(c1)CCC[C@H]2CC(=O)O,–,Activity [8]: 58%; Activity [9]: 50%
1890,COc1cccc(-c2nc(CCOc3ccc4c(c3)CC[C@H]4CC(=O)O)c(C)o2)c1,82,–
1690,Cc1oc(-c2cccc(F)c2)nc1CCOc1ccc2c(c1)CC[C@H]2CC(=O)O,371,–
1570,Cc1oc(-c2cccc(Cl)c2)nc1CCOc1ccc2c(c1)CC[C@H]2CC(=O)O,200,–
1210,Cc1sc(-c2ccc3c(c2)OCO3)nc1CCOc1ccc2c(c1)CC[C@H]2CC(=O)O,66,–
1190,Cc1oc(-c2ccc(Cl)cc2)nc1CCOc1ccc2c(c1)CC[C@H]2CC(=O)O,212,–
1150,Cc1cccc(-c2nc(CCOc3ccc4c(c3)CC[C@H]4CC(=O)O)c(C)o2)c1,101,–
1020,CCc1oc(-c2ccc(C)cc2)nc1CCOc1ccc2c(c1)CC[C@H]2CC(=O)O,30,–
890,Cc1oc(-c2ccccc2)nc1CCOc1ccc2c(c1)CCC2CC(=O)O (centres undefined),–,Ratio EC50 (Homo sapiens): 32
798,COc1ccc(-c2nc(CCOc3ccc4c(c3)CC[C@H]4CC(=O)O)c(C)o2)cc1,29,–
594,Cc1ccc(-c2nc(CCOc3ccc4c(c3)CC[C@H]4CC(=O)O)c(C)s2)cc1,65,–
559,Cc1sc(-c2ccc(C(C)C)cc2)nc1CCOc1ccc2c(c1)CC[C@H]2CC(=O)O,25,–
546,Cc1oc(-c2ccc(C(C)(C)C)cc2)nc1CCOc1ccc2c(c1)CC[C@H]2CC(=O)O,–,–
504,Cc1oc(-c2ccc(F)cc2)nc1CCOc1ccc2c(c1)CC[C@H]2CC(=O)O,354,–
444,Cc1ccc(-c2nc(CCOc3ccc4c(c3)CC[C@H]4CC(=O)O)c(C)o2)cc1,24,–
300,Cc1oc(-c2ccc(C(C)C)cc2)nc1CCOc1ccc2c(c1)CC[C@H]2CC(=O)O,33,–
220,Cc1oc(-c2ccccc2)nc1CCOc1ccc2c(c1)CCC2C(C)C(=O)O (centres undefined),–,Ratio EC50 (Homo sapiens): 1.8
130,CCC(C(=O)O)C1CCc2cc(OCCc3nc(-c4ccccc4)oc3C)ccc21 (centres undefined),–,Ratio EC50 (Homo sapiens): 0.22
78,CCc1ccc(-c2nc(CCOc3ccc4c(c3)CC[C@H]4CC(=O)O)c(C)o2)cc1,27,–
